From ChEMBL document CHEMBL4351006, “A new exploration towards aminothiazolquinolone oximes as potentially multi-targeting antibacterial agents: Design, synthesis and evaluation acting on microbes, DNA, HSA and topoisomerase IV” (Eur J Med Chem, 2019) come the findings set out here.

By MIC is commonly meant the least concentration at which growth counts as inhibited.

Experiment [1] has as its system Staphylococcus aureus. The experiment is described as follows: Antibacterial activity against Staphylococcus aureus ATCC 25923 assessed as reduction in bacterial cell viability incubated for 24 hrs by two fold serial dilution method. Conditions: ATCC 25923, 24 h. Type of experiment: functional. The procedure, abridged:
(§1)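 Broth two-fold serial dilution run to CLSI guidelines. Chloromycin, norfloxacin and fluconazole served as reference drugs.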

Experiment [2] relates to Staphylococcus aureus. The experiment is described as follows: Antibacterial activity against methicillin resistant Staphylococcus aureus N315 assessed as reduction in bacterial cell viability incubated for 24 hrs by two fold serial dilution method. Conditions: N315, 24 h. Type of experiment: functional. Put shortly:
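MIC by two-fold serial dilution following CLSI, with chloromycin and norfloxacin as reference drugs.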

In a further experiment the test system is Enterococcus faecalis. In words: Antibacterial activity against Enterococcus faecalis assessed as reduction in bacterial cell viability incubated for 24 hrs by two fold serial dilution method. Type of experiment: functional. The procedure, abridged:
as §1

The test system of experiment [3] is Escherichia coli. In words: Antibacterial activity against Escherichia coli assessed as reduction in bacterial cell viability incubated for 24 hrs by two fold serial dilution method. Type of experiment: functional. The procedure, abridged: as §1
Experiment [4] concerns Candida albicans. In words: Antifungal activity against Candida albicans assessed as reduction in fungal cell viability incubated for 24 hrs by two fold serial dilution method. Type of experiment: functional. The procedure, abridged: as §1
Experiment [5] has as its system Staphylococcus aureus. In words: Antibacterial activity against Staphylococcus aureus ATCC 29213 assessed as reduction in bacterial cell viability incubated for 24 hrs by two fold serial dilution method. Type of experiment: functional. Conditions: ATCC 29213, 24 h. Put shortly:
as §1

A further experiment relates to Acinetobacter baumannii. The experiment is described as follows: Antibacterial activity against Acinetobacter baumannii assessed as reduction in bacterial cell viability incubated for 24 hrs by two fold serial dilution method. Type of experiment: functional. Put shortly: as §1
In experiment [6] the test system is Pseudomonas aeruginosa. In words: Antibacterial activity against Pseudomonas aeruginosa ATCC 27853 assessed as reduction in bacterial cell viability incubated for 24 hrs by two fold serial dilution method. Type of experiment: functional. Conditions: ATCC 27853, 24 h. The procedure, abridged:
as §1

The test system of experiment [7] is Staphylococcus aureus. The experiment is described as follows: Antibacterial activity against Staphylococcus aureus assessed as reduction in bacterial cell viability incubated for 24 hrs by two fold serial dilution method. Type of experiment: functional. The procedure, abridged:
as §1

The next experiment deals with Candida tropicalis. In words: Antifungal activity against Candida tropicalis assessed as reduction in fungal cell viability incubated for 24 hrs by two fold serial dilution method. Type of experiment: functional. Put shortly:
as §1

In experiment [8] the test system is Pseudomonas aeruginosa. In words: Antibacterial activity against Pseudomonas aeruginosa assessed as reduction in bacterial cell viability incubated for 24 hrs by two fold serial dilution method. Type of experiment: functional. The procedure, abridged:
as §1

Experiment [9] has as its system Escherichia coli. In words: Antibacterial activity against Escherichia coli ATCC 25922 assessed as reduction in bacterial cell viability incubated for 24 hrs by two fold serial dilution method. Type of experiment: functional. Conditions: ATCC 25922, 24 h. The procedure, abridged:
as §1

The subject of the next experiment is Klebsiella pneumoniae. The experiment is described as follows: Antibacterial activity against Klebsiella pneumoniae assessed as reduction in bacterial cell viability incubated for 24 hrs by two fold serial dilution method. Type of experiment: functional. Put shortly: as §1
The subject of the next experiment is Aspergillus fumigatus. In words: Antifungal activity against Aspergillus fumigatus assessed as reduction in fungal cell viability incubated for 24 hrs by two fold serial dilution method. Type of experiment: functional. The procedure, abridged: as §1
Another experiment has as its system Candida parapsilosis. The experiment is described as follows: Antifungal activity against Candida parapsilosis ATCC 22019 assessed as reduction in fungal cell viability incubated for 24 hrs by two fold serial dilution method. Conditions: Lodderomyces parapsilosis, ATCC 22019, 24 h.
For experiment [10], the system named is Candida albicans. The experiment is described as follows: Antifungal activity against Candida albicans ATCC 90023 assessed as reduction in fungal cell viability incubated for 24 hrs by two fold serial dilution method. Type of experiment: functional. Conditions: ATCC 90023, 24 h. The procedure, abridged: as §1

Molecules are shown by their SMILES. Values after ≈ are worked out from the molar mass of the structure shown.

Regarding `CCn1cc(-c2csc(N)n2)c(=O)c2cc(N3CCN(C/C(C)=N/O)CC3)c(Cl)cc21`, the MIC in the experiment with Staphylococcus aureus [1] is 17 µM (≈ 7.84 µg/mL); with Staphylococcus aureus [2], 139 µM (≈ 64.1 µg/mL); in the experiment on Enterococcus faecalis, 139 µM (≈ 64.1 µg/mL); in the experiment with Escherichia coli [3] it was 69 µM (≈ 31.8 µg/mL); in the experiment on Candida albicans [4] it was 69 µM (≈ 31.8 µg/mL); with Staphylococcus aureus [5], 139 µM (≈ 64.1 µg/mL). Moreover, the minimum inhibitory concentration (MIC) stood at 278 µM (≈ 128 µg/mL) in the experiment on Acinetobacter baumannii; 555 µM (≈ 256 µg/mL) in the experiment with Pseudomonas aeruginosa [6]; 35 µM (≈ 16.1 µg/mL) in the experiment with Staphylococcus aureus [7]; 278 µM (≈ 128 µg/mL) in the experiment with Candida tropicalis; 139 µM (≈ 64.1 µg/mL) with Pseudomonas aeruginosa [8]; 278 µM (≈ 128 µg/mL) in the experiment with Escherichia coli [9]. Besides, the minimal inhibitory concentration (MIC) worked out at 139 µM (≈ 64.1 µg/mL) with Klebsiella pneumoniae, 278 µM (≈ 128 µg/mL) in the experiment with Aspergillus fumigatus, 278 µM (≈ 128 µg/mL) in the experiment with Candida parapsilosis and 139 µM (≈ 64.1 µg/mL) in the experiment with Candida albicans [10].

Take `CCn1cc(-c2csc(N)n2)c(=O)c2cc(F)c(N3CCN(C/C(=N/OC)c4ccc(OC)cc4)CC3)cc21`: the MIC with Staphylococcus aureus [1] was determined as 465 µM (≈ 256 µg/mL); in the experiment on Staphylococcus aureus [2], 465 µM (≈ 256 µg/mL); in the experiment with Enterococcus faecalis, 232 µM (≈ 128 µg/mL); in the experiment on Escherichia coli [3], 465 µM (≈ 256 µg/mL); in the experiment with Candida albicans [4], 232 µM (≈ 128 µg/mL); with Staphylococcus aureus [5] it was 465 µM (≈ 256 µg/mL). The MIC with Acinetobacter baumannii is 465 µM (≈ 256 µg/mL); with Pseudomonas aeruginosa [6], 465 µM (≈ 256 µg/mL); with Staphylococcus aureus [7], 465 µM (≈ 256 µg/mL); in the experiment on Candida tropicalis it was 232 µM (≈ 128 µg/mL); in the experiment with Pseudomonas aeruginosa [8], 465 µM (≈ 256 µg/mL); with Escherichia coli [9] it was 232 µM (≈ 128 µg/mL). In addition, the minimal inhibitory concentration (MIC) with Klebsiella pneumoniae, in the experiment with Aspergillus fumigatus, in the experiment with Candida parapsilosis and with Candida albicans [10] was 465 µM (≈ 256 µg/mL) in each case.

As for `CCn1cc(-c2csc(N)n2)c(=O)c2cc(F)c(N3CCN(C/C(=N/OC)c4ccc(F)cc4)CC3)cc21`, the minimal inhibitory concentration (MIC) in the experiment on Staphylococcus aureus [1] worked out at 238 µM (≈ 128 µg/mL); with Staphylococcus aureus [2], 238 µM (≈ 128 µg/mL); in the experiment with Enterococcus faecalis it was 475 µM (≈ 256 µg/mL); in the experiment on Escherichia coli [3] it was 475 µM (≈ 256 µg/mL); with Candida albicans [4], 951 µM (≈ 512 µg/mL); in the experiment with Staphylococcus aureus [5] it was 475 µM (≈ 256 µg/mL). In addition, the MIC in the experiment on Acinetobacter baumannii turned out to be 951 µM (≈ 512 µg/mL); in the experiment with Pseudomonas aeruginosa [6] it was 951 µM (≈ 512 µg/mL); with Staphylococcus aureus [7], 475 µM (≈ 256 µg/mL); in the experiment with Candida tropicalis it was 951 µM (≈ 512 µg/mL); with Pseudomonas aeruginosa [8], 951 µM (≈ 512 µg/mL); in the experiment on Escherichia coli [9], 951 µM (≈ 512 µg/mL). The MIC in the experiment with Klebsiella pneumoniae, with Aspergillus fumigatus, in the experiment on Candida parapsilosis and with Candida albicans [10] was 951 µM (≈ 512 µg/mL) in each case.

As for `CCO/N=C(\C)CN1CCN(c2cc3c(cc2F)c(=O)c(-c2csc(N)n2)cn3CC)CC1`, the MIC in the experiment on Staphylococcus aureus [1] is 135 µM (≈ 63.8 µg/mL); with Staphylococcus aureus [2], 135 µM (≈ 63.8 µg/mL); with Enterococcus faecalis it was 68 µM (≈ 32.1 µg/mL); in the experiment with Escherichia coli [3], 135 µM (≈ 63.8 µg/mL); in the experiment on Candida albicans [4], 1080 µM (≈ 512 µg/mL); in the experiment with Staphylococcus aureus [5], 68 µM (≈ 32.1 µg/mL). Further, the MIC in the experiment on Acinetobacter baumannii was 135 µM (≈ 63.8 µg/mL); with Pseudomonas aeruginosa [6], 135 µM (≈ 63.8 µg/mL); with Staphylococcus aureus [7], 34 µM (≈ 16.1 µg/mL); with Candida tropicalis, 68 µM (≈ 32.1 µg/mL); in the experiment with Pseudomonas aeruginosa [8] it was 135 µM (≈ 63.8 µg/mL); with Escherichia coli [9], 68 µM (≈ 32.1 µg/mL). For the same compound, the minimal inhibitory concentration (MIC) with Klebsiella pneumoniae stood at 135 µM (≈ 63.8 µg/mL); in the experiment on Aspergillus fumigatus it was 542 µM (≈ 256 µg/mL); in the experiment with Candida parapsilosis, 68 µM (≈ 32.1 µg/mL); in the experiment with Candida albicans [10], 542 µM (≈ 256 µg/mL).

On to `CCn1cc(-c2csc(N)n2)c(=O)c2cc(F)c(N3CCN(CC(C)=O)CC3)cc21`, for which the minimal inhibitory concentration (MIC) came to 288 µM (≈ 124 µg/mL) with Staphylococcus aureus [1]; 72 µM (≈ 30.9 µg/mL) in the experiment with Staphylococcus aureus [2]; 288 µM (≈ 124 µg/mL) in the experiment with Enterococcus faecalis; 1150 µM (≈ 494 µg/mL) in the experiment with Escherichia coli [3]; 575 µM (≈ 247 µg/mL) with Candida albicans [4]; 575 µM (≈ 247 µg/mL) with Staphylococcus aureus [5]. The minimal inhibitory concentration (MIC) in the experiment on Acinetobacter baumannii was determined as 288 µM (≈ 124 µg/mL); in the experiment on Pseudomonas aeruginosa [6] it was 36 µM (≈ 15.5 µg/mL); in the experiment with Staphylococcus aureus [7], 144 µM (≈ 61.9 µg/mL); in the experiment on Candida tropicalis, 288 µM (≈ 124 µg/mL); in the experiment on Pseudomonas aeruginosa [8], 288 µM (≈ 124 µg/mL); in the experiment with Escherichia coli [9], 288 µM (≈ 124 µg/mL). The minimal inhibitory concentration (MIC) with Klebsiella pneumoniae was found to be 72 µM (≈ 30.9 µg/mL); with Aspergillus fumigatus it was 575 µM (≈ 247 µg/mL); in the experiment with Candida parapsilosis, 288 µM (≈ 124 µg/mL); with Candida albicans [10], 144 µM (≈ 61.9 µg/mL).

As for `CCn1cc(-c2csc(N)n2)c(=O)c2cc(F)c(N3CCN(C/C(C)=N/O)CC3)cc21`, the minimal inhibitory concentration (MIC) in the experiment with Staphylococcus aureus [1] came out at 36 µM (≈ 16 µg/mL); in the experiment with Staphylococcus aureus [2], 72 µM (≈ 32 µg/mL); in the experiment with Enterococcus faecalis, 288 µM (≈ 128 µg/mL); in the experiment on Escherichia coli [3] it was 288 µM (≈ 128 µg/mL); with Candida albicans [4] it was 72 µM (≈ 32 µg/mL); with Staphylococcus aureus [5] it was 144 µM (≈ 64 µg/mL). For the same compound, the minimum inhibitory concentration (MIC) was determined as 288 µM (≈ 128 µg/mL) in the experiment on Acinetobacter baumannii; 144 µM (≈ 64 µg/mL) with Pseudomonas aeruginosa [6]; 72 µM (≈ 32 µg/mL) in the experiment on Staphylococcus aureus [7]; 288 µM (≈ 128 µg/mL) in the experiment with Candida tropicalis; 288 µM (≈ 128 µg/mL) in the experiment on Pseudomonas aeruginosa [8]; 72 µM (≈ 32 µg/mL) in the experiment with Escherichia coli [9]. Also, the minimum inhibitory concentration (MIC) with Klebsiella pneumoniae was 72 µM (≈ 32 µg/mL); in the experiment on Aspergillus fumigatus, 288 µM (≈ 128 µg/mL); in the experiment with Candida parapsilosis, 72 µM (≈ 32 µg/mL); in the experiment with Candida albicans [10] it was 72 µM (≈ 32 µg/mL).
